# Reference: ChEMBL document CHEMBL1123954, “Synthesis and antitumor activity of analogues of ifosfamide modified in the N-(2-chloroethyl) group” (J Med Chem, 1988)
# How the values were obtained:
# Mus musculus [1] = experiment: Percentage increase in life span of L1210 leukemia implanted mice at a dose of 150 mg/kg; format: functional
# In short: (§1)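 Female CD2F1 mice, 10–12 weeks old, inoculated ip on day 0 with 10⁵ L1210 leukemia cells. Test agent dissolved in sterile saline immediately before use and given as a single ip dose on day 1 at 0.01 mL/g body weight. Groups of 6–8 treated and 18–24 control mice, following NCI screening protocol. Read-out is % increase in life span, with survivors noted at day 60.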
# Mus musculus [2] = species on record: Mus musculus; experiment: Effective dose that causes 50% increase in life span of mice; format: functional
# In short: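 In L1210-bearing mice, ip dosing was run on day 1 across 4–6 dose levels giving 15–100% ILS, with six mice per dose. ED50 (dose giving 50% ILS) was obtained per experiment by linear regression of dose against %ILS. Values are reported as mean ± SD over the number of experiments.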
# Mus musculus [3] = experiment: Percentage increase in life span of L1210 leukemia implanted mice at a dose of 300 mg/kg; format: functional; in short: as §1
# Mus musculus [4] = experiment: Percentage increase in life span of L1210 leukemia implanted mice at a dose of 60 mg/kg; format: functional; in short: as §1
# Mus musculus [5] = experiment: Percentage increase in life span of L1210 leukemia implanted mice at a dose of 200 mg/kg; format: functional; in short: as §1
# Mus musculus [6] = experiment: Percentage increase in life span of L1210 leukemia implanted mice at a dose of 100 mg/kg; format: functional; in short: as §1
# Mus musculus [7] = experiment: Percentage increase in life span of L1210 leukemia implanted mice at a dose of 400 mg/kg; format: functional; in short: as §1
# [8] = Lethal dose to kill 50% of the mice after single ip injection to healthy female CD2F1 mice; format: toxicity, organism-based; conditions: CD2F1, mouse, in vivo
# In short: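 Healthy female CD2F1 mice received a single ip injection at 5–6 dose levels spanning 0–100% mortality, with 10 or 15 animals per group. Deaths were followed for 21 days. LD50 and 95% confidence limits were calculated by probit analysis.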
# Mus musculus [9] = experiment: Percentage increase in life span of L1210 leukemia implanted mice at a dose of 500 mg/kg; format: functional; in short: as §1
# Mus musculus [10] = experiment: Percentage increase in life span of L1210 leukemia implanted mice at a dose of 120 mg/kg; format: functional; in short: as §1
# Mus musculus [11] = experiment: Percentage increase in life span of L1210 leukemia implanted mice at a dose of 30-180 mg/kg; value range is 0-12; format: functional; in short: as §1
# Mus musculus [12] = experiment: Percentage increase in life span of L1210 leukemia implanted mice at a dose of 15-60 mg/kg; format: functional; in short: as §1
# Mus musculus [13] = experiment: Percentage increase in life span of L1210 leukemia implanted mice at a dose of 30-180 mg/kg; format: functional; in short: as §1
# Mus musculus [14] = experiment: Percentage increase in life span of L1210 leukemia implanted mice at a dose of 80 mg/kg; format: functional; in short: as §1
# Mus musculus [15] = experiment: Percentage increase in life span of L1210 leukemia implanted mice at a dose of […] 50 mg/kg; format: functional; in short: as §1
# Mus musculus [16] = experiment: Percentage increase in life span of L1210 leukemia implanted mice at a dose of 180 mg/kg; format: functional; in short: as §1
# Mus musculus [17] = experiment: Percentage increase in life span of L1210 leukemia implanted mice at a dose of 600 mg/kg; format: functional; in short: as §1
SMILES,ILS at 150 mg/kg (Mus musculus [1]),ED50 (Mus musculus [2]),ILS at 300 mg/kg (Mus musculus [3]),ILS at 200 mg/kg (Mus musculus [5]),ILS at 100 mg/kg (Mus musculus [6]),ILS at 400 mg/kg (Mus musculus [7]),LD50 [8],ILS at 120 mg/kg (Mus musculus [10]),further results
O=[P@@]1(NCCBr)OCCCN1CCCl,> 550%,27.7 mg/kg,> 350%,> 550%,> 550%,62%,368 mg/kg,–,ILS at 60 mg/kg (Mus musculus [4]): 140%
O=[P@]1(NCCBr)OCCCN1CCCl,> 500%,66.2 mg/kg,> 550%,> 550%,–,> 550%,541 mg/kg,114%,ILS at 500 mg/kg (Mus musculus [9]): 206%
O=P(OCCNP1(=O)OCCCN1CCCl)(OCc1ccccc1)OCc1ccccc1 (stereo not given),–,–,–,–,–,–,–,–,ILS (Mus musculus [11]): 0%
CCOP(=O)(OCC)OCCNP1(=O)OCCCN1CCCl (stereo not given),–,–,–,–,–,–,–,–,ILS (Mus musculus [11]): 0%
O=P1(NCCF)OCCCN1CCCl (stereo not given),–,–,–,-40%,-40%,–,–,–,ILS (Mus musculus [12]): 10%
Cc1ccc(S(=O)(=O)OCCNP2(=O)OCCCN2CCCl)cc1 (stereo not given),–,–,–,–,–,–,–,–,ILS (Mus musculus [13]): 13%
O=P1(NCCBr)OCCCN1CCCl (stereo not given),> 550%,36.2 mg/kg,> 550%,> 550%,> 430%,500%,470 mg/kg,–,ILS at 80 mg/kg (Mus musculus [14]): 110%; ILS at 60 mg/kg (Mus musculus [4]): 88%; ILS at 50 mg/kg (Mus musculus [15]): 74%
CC(=O)OCCNP1(=O)OCCCN1CCCl (stereo not given),–,–,–,–,–,–,–,–,ILS (Mus musculus [13]): 13%
O=P1(N(CCCl)CCCl)NCCCO1 (stereo not given) [CYCLOPHOSPHAMIDE ANHYDROUS],89%,90.6 mg/kg,> 550%,> 550%,–,> 425%,445 mg/kg,86%,–
O=P1(NCCCl)OCCCN1CCCl (stereo not given) [IFOSFAMIDE],123%,88.6 mg/kg,> 400%,> 350%,–,> 500%,679 mg/kg,74%,ILS at 180 mg/kg (Mus musculus [16]): > 250%; ILS at 500 mg/kg (Mus musculus [9]): > 500%; ILS at 600 mg/kg (Mus musculus [17]): > 480%
